Screening results (PubChem)
dFosB act: activators of delta FosB homodimer, primary screen, biochemical, fluorescence polarization, TAMRA-CDK5 oligo, single point; purified delta FosB; percent of positive-control signal above neutral wells; 0.99% of 340,000 active; activation, % at 25 µM; Protein FosB (Mus musculus), P13346;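 active means mean activation above about 17%, with every replicate also reaching it, limit read from the data, passing the limit was not always enough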
Target sequence (P13346 whole entry, looked up): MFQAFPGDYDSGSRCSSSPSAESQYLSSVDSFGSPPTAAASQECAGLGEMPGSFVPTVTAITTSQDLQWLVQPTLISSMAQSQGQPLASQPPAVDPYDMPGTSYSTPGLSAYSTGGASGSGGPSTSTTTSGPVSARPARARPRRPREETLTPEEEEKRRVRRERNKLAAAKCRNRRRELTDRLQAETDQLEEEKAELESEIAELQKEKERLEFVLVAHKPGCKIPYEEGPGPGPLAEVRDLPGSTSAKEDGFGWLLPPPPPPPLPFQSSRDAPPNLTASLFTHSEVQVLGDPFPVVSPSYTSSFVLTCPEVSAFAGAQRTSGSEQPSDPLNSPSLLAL
S100A4 MyoIIA: inhibitors of S100A4-myosin IIA peptide binding, primary screen, biochemical, fluorescence polarization, TAMRA-MyoIIA peptide; 0.14% of 360,000 active; Protein S100-A4 (Homo sapiens), P26447; inhibition, % at 10.7 µM;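 active means mean inhibition of at least 70% across replicates, with every replicate also reaching that level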
Target sequence (P26447 whole entry, looked up): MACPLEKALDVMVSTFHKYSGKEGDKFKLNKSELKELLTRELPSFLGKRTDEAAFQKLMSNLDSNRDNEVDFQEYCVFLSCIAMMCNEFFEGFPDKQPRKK
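Test system: S100A4 monomer protein. Medium: HEPES buffer with Ca2+, pH 7.2. Reagent: fluorescent myosin IIA peptide, 5 nM. Compound dosing: single-point compound testing. Timing: 5 min between mix addition and reading. Benchmarks: DMSO neutral and TFP positive wells.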
CDK5 inh: inhibitors of human CDK5/p35 kinase, primary screen, biochemical, single concentration; 0.01% of 330,000 active; inhibition, % at 10 µM; Recombinant CDK5/p35, ADP-Glo luminescence, 60 min; AID 488839, 2010; Cyclin-dependent kinase 5 (Homo sapiens) + Cyclin-dependent kinase 5 activator 1 (Homo …;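 active means highest replicate inhibition of at least 50% and at least 75% of replicates reaching 50%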;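 further: plate controls were DMSO neutral control for no effect and GW8510 at 10 µM for full effect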
C2C12 statin: suppressors of statin myotoxicity in C2C12 myotubes, primary screen, cell-based, single point, plate reader; rescue of ATP level, % at 7.49 µM; C2C12 myotubes + simvastatin, ATP luminescence, 48 h; scaled: DMSO 0, geranylgeraniol control 100; 0.78% of 330,000 active;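 active means mean ATP rescue above about 67%, or every replicate alone reaching that limit, limit read from the data, passing the limit was not always enough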;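 further: myotubes were challenged with 10 µM simvastatin during compound exposure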
CAL PDZ FP-1: CAL PDZ peptide-binding inhibitors, primary screen, biochemical, fluorescence polarization, Cer-tagged CAL PDZ, HTS; Golgi-associated PDZ and coiled-coil motif-containing protein (Homo sapiens), Q9HD26; purified CAL PDZ, TMR-peptide fluorescence polarization, 1 h; inhibition, % at 20 µM; 0.02% of 330,000 active;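 active means highest replicate inhibition of at least 40%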;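 further: plate controls were DMSO neutral control wells for no effect and unlabeled competitor peptide control wells for full effect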
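Read-out basis: mP drop reported as inhibition | Assay system: Tagged CAL PDZ protein CerCALP, purified | Benchmarks: Unlabelled peptide for full inhibition, DMSO wells as neutral | Schedule: 1 h incubation at room temperature before polarization reading | Buffer or medium: Sodium phosphate/NaCl buffer pH 7.4 with TCEP, IgG, Thesit | Doses: Single point, 20 µM | Measured by: Fluorescence polarization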
CAL PDZ FP-2: untagged CAL PDZ binding inhibitors, primary screen, biochemical, fluorescence polarization, HTS; Golgi-associated PDZ and coiled-coil motif-containing protein (Homo sapiens), Q9HD26; purified CAL PDZ, TMR-peptide fluorescence polarization, 1 h; inhibition, % at 24.9 µM; 0.92% of 300,000 active; AID 602252, 2012;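 active means mean inhibition of at least 30% with at least half of replicates also reaching 30%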;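 further: 0% = DMSO neutral control and 100% = excess unlabeled competitor peptide PRC23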
* = called active by the depositor; ? = inconclusive; / = not tested or not shown. Sampled rows, rich in hits. Any-hit rate of the full collection: about 2%.

SMILES	dFosB act	S100A4 MyoIIA	CDK5 inh	C2C12 statin	CAL PDZ FP-1	CAL PDZ FP-2
COc1ccccc1NC(=O)N(C)C[C@@H]1Oc2ncc(C#CC(C)C)cc2C(=O)N([C@@H](C)CO)C[C@@H]1C	/	6	/	1	/	/
O=C(CCCn1c(=O)[nH]c2ccsc2c1=O)N1CCN(c2ccccn2)CC1	1	/	-1	1	/	-14
C[C@H](CO)N1C[C@H](C)[C@H](CN(C)S(C)(=O)=O)OCCCC[C@H](C)Oc2ccc(NC(=O)C3CCCCC3)cc2C1=O	/	/	/	32	/	/
Cc1ccc(-c2nnc(NCc3nc4ccccc4[nH]3)c3ccccc23)cc1S(=O)(=O)N1CCCCC1	80*	/	-2	/	-2	/
O=C(CSc1nnnn1-c1cccc2c1CCCC2)N1CCCCC1	-8	/	-1	105*	0	11
COc1cccc(-c2ccc([C@@H]3[C@H](CO)N4CCCCN(C(=O)c5ccc(F)cc5)C[C@@H]34)cc2)c1	/	113*	/	13	/	/
COc1ccc(C(=O)O/N=C2\CCCc3nonc32)cc1	6	/	-1	/	-1	-2
COc1ccccc1N1CCN(Cc2nc3ccsc3c(=O)[nH]2)CC1	-8	/	1	126*	-1	-3
COc1ccc(CC(=O)Nc2cc(C)on2)cc1	4	/	1	137*	0	0
O=C(Nc1ccc(Cl)cn1)Nc1ccc(Cl)cn1	?	6	-2	/	-1	47*
CC(O)CNCCNCc1cccs1 (stereo unspecified)	1	-3	-3	/	14	47*
Cc1ccc(C(NC(=O)N2CCOCC2)C(Cl)Cl)cc1F (stereo unspecified)	0	/	0	/	-1	4
Cc1ccc(-n2nnc3c(=O)n(Cc4ccccn4)cnc32)cc1C	-10	-1	1	-2	-1	12
Cc1c2cc[n+](CCN3CCCCC3)cc2c(C)c2c1[nH]c1ccc(O)cc12	89*	/	7	/	11	-4
O=C(Cc1ccccc1)Nc1ccc(NC(=O)c2cccc(Cl)c2)cc1	-1	/	1	/	0	0
Cc1ccccc1C(=O)Nc1ccnn1C1CCN(CC2CC=CCC2)CC1 (stereo unspecified)	-8	10	0	9	-3	-6
COc1ccc(Cl)cc1-c1cc(C(=O)N[C@H](C)c2ccccc2)[nH]n1	/	141*	/	5	/	/
CCS(=O)(=O)N1CCC(C(=O)NCCCN2CCC(Cc3ccccc3)CC2)CC1	-8	/	1	1	1	2
CCCn1c(-c2cccnc2Cl)nc2cc(Cl)c(Cl)cc21	-6	-2	-1	72*	0	/
COc1cccc(NC(=O)CN(C)C(=O)CCSc2ccc(C)cc2)c1	-12	-2	1	5	0	0
C[C@H]1CN([C@@H](C)CO)C(=O)c2cc(NC(=O)Nc3ccc(F)cc3)ccc2O[C@@H]1CN(C)Cc1ccc2c(c1)OCO2	/	22	/	-23	/	/
COc1ccc(C2C(Oc3ccccc3)C(=O)N2c2cc(C)ccc2C)cc1OC (stereo unspecified)	-19	/	0	73*	-2	/
c1ccc(C2NCCNC2c2ccccc2)cc1 (stereo unspecified)	-4	-7	1	-3	1	-3
CCOc1cc(/C=N/n2c(C)nc3sc(C)c(C)c3c2=O)ccc1O	3	2	0	/	0	72*
NS(=O)(=O)c1ccc(NC(=O)COc2ncnc3c2cnn3-c2ccccc2)cc1	21*	6	-5	0	-3	-2
SMILES	dFosB act	S100A4 MyoIIA	CDK5 inh	C2C12 statin	CAL PDZ FP-1	CAL PDZ FP-2
COCCCN(C(=O)CSCC(=O)Nc1cccc(C)c1)c1c(N)n(Cc2ccccc2)c(=O)[nH]c1=O	-9	2	1	-14	-3	-1
CSc1cccc(NC(=O)CC2Oc3ccccc3NC2=O)c1 (stereo unspecified)	37*	1	0	6	0	-7
COc1cc(Br)c(-c2sc(Nc3ccccc3)n[n+]2-c2ccc(F)cc2)cc1OC	-14	-2	2	135*	-1	-1
COc1ccc(C2=NN(CCC(=O)NC3CCC(C)CC3)C(=O)CC2)cc1 (stereo unspecified)	-15	88*	0	17	-1	-9
COc1cccc(CNC(=O)CCS(=O)(=O)c2ccc3c(c2)CC(C)N3C(=O)C2CC2)c1 (stereo unspecified)	-9	2	0	4	-2	-2
COc1cc(NC(=O)CN(C)CCOc2ccccc2)c(C)cc1[N+](=O)[O-]	-3	0	-6	-10	-1	42*
COCC(=O)N(C)C[C@@H]1Oc2cc(C#CCN(C)C)ccc2S(=O)(=O)N([C@H](C)CO)C[C@@H]1C	/	11	/	11	/	/
COc1cc(C2C(C#N)=C(N)N(N(C)C)C3=C2C(=O)CC(C)(C)C3)cc(OC)c1OC (stereo unspecified)	-3	4	-1	/	-1	44*
Cc1cc(-n2c(C)cc(C(=O)COC(=O)CN=C3NS(=O)(=O)c4ccccc43)c2C)no1	-9	/	-1	/	-2	-2
Cc1ccccc1-c1nc(CN2CCC(C(=O)NCc3cccnc3)CC2)c(C)o1	-8	/	-1	99*	-1	6
Cc1ccc2c(c1)c(N=Nc1ccc([N+](=O)[O-])cc1)c(O)n2C	2	-11	-2	5	0	-2
COc1ccccc1Nc1nc(NCc2ccco2)c2ccccc2n1	/	-4	/	/	/	/
FC(F)(F)c1nc2nncn2c2c1CCCCC2	5	/	0	149*	0	/
CC(C)CNC(=O)CC1Nc2ccccc2NC1=O (stereo unspecified)	-7	/	0	/	/	95*
O=C(c1cccc(S(=O)(=O)NCc2ccccc2)c1)N1CCN(c2ccccc2)CC1	-3	3	0	-23	-1	2
CSc1ccccc1C(=O)Nc1ccc2c(c1)CCC2	-2	0	1	-18	-3	68*
CCN(CC)CC(=O)NCC1(c2ccccc2)CCOCC1	-2	/	-1	3	-2	70*
CCCCCCn1cc(C(=O)O)c(=O)c2cc(F)c(N3CCN(C)CC3)cc21	-11	/	0	-2	-1	30*
COc1ccc(OC)c(/C=C/C(=O)OCC(=O)N2CCCCC2)c1	-6	5	0	-2	-1	64*
